Experimental data from ChEMBL document CHEMBL5608214, “Novel tetrasubstituted 5-Arylamino pyrazoles able to interfere with angiogenesis and Ca2+ mobilization” (Eur J Med Chem, 2024).
Activity calls are given as the source filed them. The rule behind the calls is not given here.

System: SK-MEL-28
Assay: Antiproliferative activity against human SK-MEL-28 cells assessed as cell growth at 10 uM incubated for 48 hrs by MTT assay relative to control
Assay type: functional
Conditions: read-out: Activity
Outline: (§1)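 Cells in DMEM with 10 % FBS, 2 mM glutamine and pen-strep, 37 °C, 5 % CO₂, plated to reach 80–90 % confluence at endpoint. At 16 h, compounds were added from a 10 mM DMSO stock to 10 μM final. After 48 h, MTT (2 mg/mL in PBS) was added for 4 h, formazan dissolved in DMSO, and OD read at 570 nm. Results are % of solvent control; three runs, six replicates each, mean ± SD.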

| Structure (SMILES) | growth at 10 µM [%] |
| --- | --- |
| CCCC(O)Cn1nc(Nc2ccc(Cl)c(Cl)c2)c(C(=O)OCC)c1N (stereo not drawn) | 137 |
| CCCC(O)Cn1nc(Nc2cccc(Cl)c2)c(C(=O)OCC)c1N (stereo not drawn) | 122 |

System: SK-OV-3
Assay: Antiproliferative activity against human SK-OV-3 cells assessed as cell growth at 10 uM incubated for 48 hrs by MTT assay relative to control
Assay type: functional
Conditions: read-out: Activity
Outline: as §1

| Structure (SMILES) | growth at 10 µM [%] |
| --- | --- |
| CCCC(O)Cn1nc(Nc2ccc(Cl)c(Cl)c2)c(C(=O)OCC)c1N (stereo not drawn) | 116 |
| CCCC(O)Cn1nc(Nc2cccc(Cl)c2)c(C(=O)OCC)c1N (stereo not drawn) | 118 |

System: MCF7
Assay: Antiproliferative activity against human MCF7 cells assessed as cell growth at 10 uM incubated for 48 hrs by MTT assay relative to control
Assay type: functional
Conditions: read-out: Activity
Outline: as §1

| Structure (SMILES) | growth at 10 µM [%] |
| --- | --- |
| CCCC(O)Cn1nc(Nc2ccc(Cl)c(Cl)c2)c(C(=O)OCC)c1N (stereo not drawn) | 107 |
| CCCC(O)Cn1nc(Nc2cccc(Cl)c2)c(C(=O)OCC)c1N (stereo not drawn) | 95 |

System: A549
Assay: Antiproliferative activity against human A549 cells assessed as cell growth at 10 uM incubated for 48 hrs by MTT assay relative to control
Assay type: functional
Conditions: read-out: Activity
Outline: as §1

| Structure (SMILES) | growth at 10 µM [%] |
| --- | --- |
| CCCC(O)Cn1nc(Nc2ccc(Cl)c(Cl)c2)c(C(=O)OCC)c1N (stereo not drawn) | 94 |
| CCCC(O)Cn1nc(Nc2cccc(Cl)c2)c(C(=O)OCC)c1N (stereo not drawn) | 85 |

System: SK-BR-3
Assay: Antiproliferative activity against human SK-BR-3 cells assessed as cell growth at 10 uM incubated for 48 hrs by MTT assay relative to control
Assay type: functional
Conditions: read-out: Activity
Outline: as §1

| Structure (SMILES) | growth at 10 µM [%] |
| --- | --- |
| CCCC(O)Cn1nc(Nc2ccc(Cl)c(Cl)c2)c(C(=O)OCC)c1N (stereo not drawn) | 127 |
| CCCC(O)Cn1nc(Nc2cccc(Cl)c2)c(C(=O)OCC)c1N (stereo not drawn) | 113 |

System: HeLa
Assay: Antiproliferative activity against human HeLa cells assessed as cell growth at 10 uM incubated for 48 hrs by MTT assay relative to control
Assay type: functional
Conditions: read-out: Activity
Outline: as §1

| Structure (SMILES) | growth at 10 µM [%] |
| --- | --- |
| CCCC(O)Cn1nc(Nc2ccc(Cl)c(Cl)c2)c(C(=O)OCC)c1N (stereo not drawn) | 119 |
| CCCC(O)Cn1nc(Nc2cccc(Cl)c2)c(C(=O)OCC)c1N (stereo not drawn) | 100 |

System: HepG2
Assay: Antiproliferative activity against human HepG2 cells assessed as cell growth at 10 uM incubated for 48 hrs by MTT assay relative to control
Assay type: functional
Conditions: read-out: Activity
Outline: as §1

| Structure (SMILES) | growth at 10 µM [%] |
| --- | --- |
| CCCC(O)Cn1nc(Nc2ccc(Cl)c(Cl)c2)c(C(=O)OCC)c1N (stereo not drawn) | 116 |
| CCCC(O)Cn1nc(Nc2cccc(Cl)c2)c(C(=O)OCC)c1N (stereo not drawn) | 90 |

System: MDA-MB-231
Assay: Antiproliferative activity against human MDA-MB-231 cells assessed as cell growth at 10 uM incubated for 48 hrs by MTT assay relative to control
Assay type: functional
Conditions: read-out: Activity
Outline: as §1

| Structure (SMILES) | growth at 10 µM [%] |
| --- | --- |
| CCCC(O)Cn1nc(Nc2ccc(Cl)c(Cl)c2)c(C(=O)OCC)c1N (stereo not drawn) | 176 |
| CCCC(O)Cn1nc(Nc2cccc(Cl)c2)c(C(=O)OCC)c1N (stereo not drawn) | 168 |

System: not listed separately
Assay: Antiproliferative activity against human GM06114 cells assessed as cell growth at 10 uM incubated for 48 hrs by MTT assay relative to control
Assay type: toxicity, cell-based
Conditions: read-out: Activity
Outline: as §1

| Structure (SMILES) | viability at 48 h, 10 µM [%] |
| --- | --- |
| CCCC(O)Cn1nc(Nc2ccc(Cl)c(Cl)c2)c(C(=O)OCC)c1N (stereo not drawn) | 87 |
| CCCC(O)Cn1nc(Nc2cccc(Cl)c2)c(C(=O)OCC)c1N (stereo not drawn) | 82 |

System: not listed separately
Assay: Antiproliferative activity against human HUVEC cells assessed as cell growth at 10 uM incubated for 48 hrs by MTT assay relative to control
Assay type: toxicity, cell-based
Conditions: read-out: Activity
Outline: as §1

| Structure (SMILES) | viability at 48 h, 10 µM [%] |
| --- | --- |
| CCCC(O)Cn1nc(Nc2ccc(Cl)c(Cl)c2)c(C(=O)OCC)c1N (stereo not drawn) | 93 |
| CCCC(O)Cn1nc(Nc2cccc(Cl)c2)c(C(=O)OCC)c1N (stereo not drawn) | 97 |

System: HUVEC
Assay: Anti-angiogenetic activity in human HUVEC cells assessed as reduction in tube length at 10 uM incubated for 12 hrs by microscopy
Assay type: functional, cell-based
Conditions: not given
Outline: (§2)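 HUVEC seeded at 2 × 10⁴ cells/well onto gelled Matrigel (mixed 1:1 with EGM-2, set 30 min at 37 °C). Cells were exposed to test agents at 10 μM for 12 h with no stimulus; untreated wells served as control. Tube long axis and branching points were counted in 10 random fields per well at 10× (Angiogenesis Analyzer), giving mean tube length per well. Mean of at least three independent experiments.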

| Structure (SMILES) | Activity |
| --- | --- |
| CCCC(O)Cn1nc(Nc2ccc(Cl)c(Cl)c2)c(C(=O)OCC)c1N (stereo not drawn) | Active |
| CCCC(O)Cn1nc(Nc2cccc(Cl)c2)c(C(=O)OCC)c1N (stereo not drawn) | Active |

System: HUVEC
Assay: Anti-angiogenetic activity in human HUVEC cells assessed as reduction in tube branching at 10 uM incubated for 12 hrs by microscopy
Assay type: functional, cell-based
Conditions: not given
Outline: as §2

| Structure (SMILES) | Activity |
| --- | --- |
| CCCC(O)Cn1nc(Nc2ccc(Cl)c(Cl)c2)c(C(=O)OCC)c1N (stereo not drawn) | Active |
| CCCC(O)Cn1nc(Nc2cccc(Cl)c2)c(C(=O)OCC)c1N (stereo not drawn) | Active |

System: HUVEC
Assay: Anti-angiogenetic activity in human HUVEC cells assessed as number of tube branching points at 10 uM incubated for 12 hrs by microscopy
Assay type: functional
Conditions: not given
Outline: as §2

| Structure (SMILES) | Activity |
| --- | --- |
| CCOC(=O)c1c(Nc2ccc(C)cc2)nn(CC(O)c2ccccc2)c1N (stereo not drawn) | 17 |
| CCCC(O)Cn1ncc(C(=O)OCC)c1NC(=O)Nc1cccc(C(F)(F)F)c1 (stereo not drawn) | 19 |

System: HUVEC
Assay: Anti-angiogenetic activity in human HUVEC cells assessed as relative tube length at 10 uM incubated for 12 hrs by microscopy
Assay type: functional
Conditions: not given
Outline: as §2

| Structure (SMILES) | Activity |
| --- | --- |
| CCOC(=O)c1c(Nc2ccc(C)cc2)nn(CC(O)c2ccccc2)c1N (stereo not drawn) | 48 |
| CCCC(O)Cn1ncc(C(=O)OCC)c1NC(=O)Nc1cccc(C(F)(F)F)c1 (stereo not drawn) | 21 |

System: HUVEC
Assay: Inhibition of cell migration in human HUVEC cells at 10 uM incubated for 24 hrs by wound healing assay
Assay type: functional, cell-based
Conditions: not given
Outline: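 Confluent HUVEC monolayers (2 × 10⁵/well, 24 h) were scratched with a p10 tip and treated at 10 μM with mitomycin C 10 μg/ml to block mitosis. Wounds were photographed at 0 and 24 h (4× phase contrast). Migration was taken as the change in distance covered by the wound edges. n = 3 independent experiments, mean ± SD.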

| Structure (SMILES) | inhibition |
| --- | --- |
| CCCC(O)Cn1nc(Nc2cccc(Cl)c2)c(C(=O)OCC)c1N (stereo not drawn) | Active |

System: HUVEC
Assay: Inhibition of cell invasion in human HUVEC cells at 10 uM incubated for 24 hrs by transwell assay
Assay type: functional, cell-based
Conditions: not given
Outline: (§3)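 Transwell inserts with 8.0 pore size were coated with Matrigel 1:3 in serum-free medium. HUVEC (2 × 10⁴/insert) went in serum-free medium in the upper chamber, with treatments (10 μM) in growth medium below, for 24 h at 37 °C. Filters were fixed in 4 % paraformaldehyde then methanol and stained with 0.5 % crystal violet. Cells on the lower surface were counted in ten random fields at 10×. n = 3.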

| Structure (SMILES) | inhibition |
| --- | --- |
| CCCC(O)Cn1nc(Nc2cccc(Cl)c2)c(C(=O)OCC)c1N (stereo not drawn) | Active |

System: HUVEC
Assay: Inhibition of cell invasion in human HUVEC cells assessed as number of cells at 10 uM incubated for 24 hrs by transwell assay
Assay type: functional
Conditions: not given
Outline: as §3

| Structure (SMILES) | Activity |
| --- | --- |
| CCCC(O)Cn1ncc(C(=O)OCC)c1NC(=O)Nc1cccc(C(F)(F)F)c1 (stereo not drawn) | 383 |
| CCCC(O)Cn1nc(Nc2cccc(Cl)c2)c(C(=O)OCC)c1N (stereo not drawn) | 491 |

System: HUVEC
Assay: Anti-angiogenetic activity in human HUVEC cells assessed as number of tube branching points at 10 uM incubated for 12 hrs in presence of tumor secretome from human MIA PaCa-2 cell supernatant by microscopy (reference value: 17)
Assay type: functional
Conditions: not given

| Structure (SMILES) | Activity |
| --- | --- |
| CCCC(O)Cn1nc(Nc2cccc(Cl)c2)c(C(=O)OCC)c1N (stereo not drawn) | ~8 |

System: HUVEC
Assay: Anti-angiogenetic activity in human HUVEC cells assessed as relative tube length at 10 uM incubated for 12 hrs in presence of tumor secretome from human MIA PaCa-2 cell supernatant by microscopy (reference value: 108)
Assay type: functional
Conditions: not given

| Structure (SMILES) | Activity |
| --- | --- |
| CCCC(O)Cn1nc(Nc2cccc(Cl)c2)c(C(=O)OCC)c1N (stereo not drawn) | 55 |

System: not listed separately
Assay: Effect on intracellular calcium signaling in human HUVEC cells assessed as inhibition of calcium mobilization by measuring fluorescence intensity at 10 uM incubated for 1 hr by Fluo-4 a.m. cytofluorimetric assay relative to control
Assay type: functional
Set-up: scale not given: the % may be the effect or the level left
Conditions: not given
Outline: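 Trypsinized HUVEC at 5 × 10⁵/ml were treated with compounds at 10 μM in PBS for 1 h at room temperature, washed, then loaded with 2.5 μM Fluo-4 AM (0.06 % DMSO final) for 45 min at 37 °C. Fluorescence was read by flow cytometry with a 530/30 filter. Ionomycin served as positive control and EDTA (added 15 min before) as negative control. n = 3, mean ± SD.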

| Structure (SMILES) | Activity [%] |
| --- | --- |
| CCCC(O)Cn1ncc(C(=O)OCC)c1NC(=O)Nc1cccc(C(F)(F)F)c1 (stereo not drawn) | 20 |
| CCCC(O)Cn1nc(Nc2cccc(Cl)c2)c(C(=O)OCC)c1N (stereo not drawn) | 21 |

System: HUVEC
Assay: Effect on conformation of actin filament organization in human HUVEC cells at 10 uM treated for 24 hrs by immunofluorescence assay
Assay type: functional, cell-based
Conditions: not given
Outline: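 HUVEC were left untreated or treated 24 h at 10 μM final. Cells were then fixed on coverslips in 4 % paraformaldehyde, permeabilized with 0.2 % Triton X-100 and blocked with 20 % goat serum. F-actin was stained with FITC-phalloidin (5 µg/ml, 2 h, room temperature, dark) and nuclei with Hoechst 33342. Cells were imaged by confocal microscopy.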

| Structure (SMILES) | Activity |
| --- | --- |
| CCCC(O)Cn1ncc(C(=O)OCC)c1NC(=O)Nc1cccc(C(F)(F)F)c1 (stereo not drawn) | Active |
| CCCC(O)Cn1nc(Nc2cccc(Cl)c2)c(C(=O)OCC)c1N (stereo not drawn) | Active |
